According to ChEMBL document CHEMBL1955847, “2-Morpholinoisoflav-3-enes as flexible intermediates in the synthesis of phenoxodiol, isophenoxodiol, equol and analogues: vasorelaxant properties, estrogen receptor binding and Rho/RhoA kinase pathway inhibition” (Bioorg Med Chem, 2012):
Calls of active or inactive are those of the source. The rule behind the calls is not given here.

Assays:
Aorta [1] = assay: Vasorelaxant activity in Sprague-Dawley rat thoracic aorta assessed as inhibition of phenylephirne-induced contraction; assay type: functional, tissue-based
Outline: (§1)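 Aortic rings 2–3 mm long from male Sprague-Dawley rats were bathed in Krebs-bicarbonate at 37 °C, pH 7.4, aerated with 95% O2/5% CO2, and equilibrated 1 h at 1 g resting tension. Rings were maximally contracted with KPSS (122.7 mM KCl) and re-equilibrated, then given submaximal phenylephrine. Endothelium was checked with acetylcholine, and cumulative concentration-response curves were run. DMSO was at most 0.1%. n = 3–5.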

Estrogen receptor = biological target: T1, Estrogen receptor (Rattus norvegicus, UniProt P06211); assay: Displacement of [3H]estradiol from rat uterine cytosolic estrogen receptor
T1 sequence (P06211 whole entry): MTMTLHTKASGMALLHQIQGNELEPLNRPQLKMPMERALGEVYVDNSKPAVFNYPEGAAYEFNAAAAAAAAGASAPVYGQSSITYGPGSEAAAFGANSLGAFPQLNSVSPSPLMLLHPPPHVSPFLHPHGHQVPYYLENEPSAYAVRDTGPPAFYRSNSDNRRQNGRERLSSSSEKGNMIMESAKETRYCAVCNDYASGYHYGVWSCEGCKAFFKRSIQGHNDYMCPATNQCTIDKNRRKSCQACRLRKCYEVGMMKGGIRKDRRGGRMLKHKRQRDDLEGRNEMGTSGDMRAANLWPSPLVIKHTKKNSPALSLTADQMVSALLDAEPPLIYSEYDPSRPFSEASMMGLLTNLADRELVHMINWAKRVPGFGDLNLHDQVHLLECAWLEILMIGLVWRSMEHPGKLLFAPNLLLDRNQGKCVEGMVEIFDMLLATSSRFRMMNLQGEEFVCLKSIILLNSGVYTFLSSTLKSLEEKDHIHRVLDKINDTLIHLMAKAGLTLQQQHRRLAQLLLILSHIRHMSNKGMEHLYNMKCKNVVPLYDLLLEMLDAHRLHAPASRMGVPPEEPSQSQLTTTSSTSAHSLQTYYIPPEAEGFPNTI
Outline: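 Rat uterine cytosol incubated with 0.2 nM [3H]-estradiol in 10 mM Tris (pH 7.4, 1.5 mM EDTA, 10% w/v glycerol, 1 mM PMSF), with and without ICI 182,780 to define binding. Compounds were made from 10 mM DMSO stocks and diluted into buffer, giving 0.1% v/v DMSO at the top concentration and in all lower dilutions.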

Aorta [2] = assay: Vasorelaxant activity in Sprague-Dawley rat thoracic aorta assessed as inhibition of phenylephirne-induced contraction in presence of 0.1 uM estrogen receptor antagonist ICI 182780; assay type: functional, tissue-based
Aorta [3] = assay: Vasorelaxant activity in Sprague-Dawley rat thoracic aorta assessed as inhibition of U46619-induced GTP RhoA level at 100 uM pretreated for 30 mins measured after 45 mins by spectrometric analysis; assay type: functional, tissue-based
Outline: (§2)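 Male Sprague-Dawley thoracic aortic rings were denuded of endothelium and pretreated 30 min with compound, flavone or vehicle, then contracted with 30 nM U46619. Rings were snap-frozen in liquid N2 and homogenized in lysis buffer, then spun at 12,000g for 15 min at 4 °C. Supernatant was run in a RhoA G-LISA with HRP detection and absorbance read at 490 nm. Triplicate.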

Aorta [4] = assay: Vasorelaxant activity in Sprague-Dawley rat thoracic aorta assessed as inhibition of phenylephirne-induced contraction at highest concentration; assay type: functional, tissue-based; outline: as §1
Aorta [5] = assay: Vasorelaxant activity in Sprague-Dawley rat thoracic aorta assessed as inhibition of U46619-induced vascular tension at 100 uM pretreated for 30 mins; assay type: functional, tissue-based
Outline: (§3)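 Male Sprague-Dawley thoracic aortic rings were held in Krebs-bicarbonate at 37 °C, pH 7.4, gassed with 95% O2/5% CO2. Rings were pretreated 30 min with compound or vehicle, then contracted with 30 nM U46619, and vascular tension was recorded. Final DMSO was 0.1%. n = 2, run in duplicate.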

Aorta [6] = assay: Vasorelaxant activity in Sprague-Dawley rat thoracic aorta assessed as inhibition of U46619-induced vascular tension at 300 uM pretreated for 30 mins; assay type: functional, tissue-based; outline: as §3
Aorta [7] = assay: Vasorelaxant activity in Sprague-Dawley rat thoracic aorta assessed as inhibition of U46619-induced GTP RhoA level at 300 uM pretreated for 30 mins measured after 45 mins by spectrometric analysis; assay type: functional, tissue-based; outline: as §2

| IC50 (Estrogen receptor) | pIC50 (Estrogen receptor) | SMILES | Activity (Aorta [1]) | Activity (Aorta [2]) | Activity (Aorta [3]) | Activity (Aorta [4]) | Activity (Aorta [5]) | Activity (Aorta [6]) | Activity (Aorta [7]) |
| --- | --- | --- | --- | --- | --- | --- | --- | --- | --- |
| 234 nM | – | Oc1ccc(C2=COc3cc(O)ccc3C2)cc1 [ISOPHENOXODIOL] | Dose-dependent effect | – | – | – | – | – | – |
| – | > 5 | c1ccc(C2COc3ccccc3C2)cc1 (stereo unspecified) | – | inactive | Active | Active | Active | – | – |
| 1660 nM | – | Oc1ccc(C2COc3cc(O)ccc3C2)cc1 (racemic) | Dose-dependent effect | – | Active | – | Active | – | – |
| 7590 nM | – | Oc1ccc(C2COc3ccccc3C2)cc1 (stereo unspecified) | Dose-dependent effect | – | Active | – | Active | – | – |
| – | – | O=c1cc(-c2ccccc2)oc2ccccc12 | – | – | – | – | – | Active | Active |
| 3630 nM | – | Oc1ccc2c(c1)OCC(c1ccccc1)C2 (stereo unspecified) | Dose-dependent effect | – | Active | – | Active | – | – |
| 661 nM | – | Oc1ccc(C2=Cc3ccc(O)cc3OC2)cc1 [IDRONOXIL] | Dose-dependent effect | – | Active | – | Active | – | – |

| SMILES | IC50 (Estrogen receptor) | pIC50 (Estrogen receptor) | Activity (Aorta [1]) | Activity (Aorta [2]) | Activity (Aorta [3]) | Activity (Aorta [4]) | Activity (Aorta [5]) | Activity (Aorta [6]) | Activity (Aorta [7]) |
| --- | --- | --- | --- | --- | --- | --- | --- | --- | --- |
| C[C@]12CC[C@@H]3c4ccc(O)cc4C[C@@H](CCCCCCCCC[S+]([O-])CCCC(F)(F)C(F)(F)F)[C@H]3[C@@H]1CC[C@@H]2O (stereo partly specified) [FULVESTRANT] | 5.89 nM | – | – | – | – | – | – | – | – |
